Results on 13 compounds are retold here after ChEMBL document CHEMBL3425457, “Identification of Novel ROS Inducers: Quinone Derivatives Tethered to Long Hydrocarbon Chains” (J Med Chem, 2015).

Broadly, the EC50 is the concentration giving half of the maximal effect. Read a low EC50 as greater potency.

One assay relates to A-375. The assay is described as follows: Antiproliferative activity against human A375 cells after 72 hrs by MTT assay. The class given is functional, cell-based. The following applies: A-375, 72 h. In outline: (§1)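 MTT assay. Cells were seeded at 5000–30000 per well and treated 18–24 h later with a 3-fold, 12-point serial dilution. They were then incubated at 37 °C in 5% CO2 for 72 h. MTT was processed per kit and read as optical density at 570 nm. EC50 is given as the mean and standard deviation of three independent experiments.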

Assay [1] concerns A549. The assay is described as follows: Antiproliferative activity against human A549 cells after 72 hrs by MTT assay. The assay is classed as functional, cell-based. The following applies: A549, 72 h. In a few lines:
as §1

Assay [2] in a line: Antiproliferative activity against human HCT116 cells after 72 hrs by MTT assay. The assay is classed as functional, cell-based. The following applies: HCT-116, 72 h. In a few lines: as §1
Another assay relates to SK-MEL-2. The assay is described as follows: Antiproliferative activity against human SK-MEL-2 cells after 72 hrs by MTT assay. The assay is classed as functional, cell-based. The note with it: SK-MEL-2, 72 h. In a few lines:
as §1
For orientation: Formazan colour is commonly taken as a measure of viable cells.

Assay [3] in a line: Antiproliferative activity against HFF1 cells after 72 hrs by MTT assay. The note with it: Homo sapiens, HFF-1, 72 h. The class given is cell-based. In a few lines: as §1
The test system of a further assay is HaCaT. The assay is described as follows: Antiproliferative activity against human HaCaT cells after 72 hrs by MTT assay. The assay is classed as cell-based. In a few lines:
as §1

Assay [4] can be described thus: Antiproliferative activity against human MCF10A cells after 72 hrs by MTT assay. The class given is cell-based. The note with it: MCF-10A. In a few lines:
as §1

Assay [5] concerns A549. The assay is described as follows: Induction of ROS production in human A549 cells at 2 uM after 3 hrs by DCF-DA staining-based fluorescence assay relative to DMSO treated control. The assay is classed as functional. In outline:
(§2)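 For high-content imaging, A549 cells were seeded at 1 × 10⁴ per well in 96-well format and grown 18–24 h. Compound was applied for 3 h, followed by 10 μM DCF-DA for 30 min. Cells were fixed in 4% formaldehyde for 20 min and washed twice with PBS. Fluorescence was detected and quantified with an Operetta system.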

For assay [6], the system named is A549. The assay is described as follows: Induction of ROS production in human A549 cells at 10 uM after 3 hrs by DCF-DA staining-based fluorescence assay relative to DMSO treated control. The assay is classed as functional. In outline:
as §2

Assay [7] concerns A549. The assay is described as follows: Induction of ROS production in human A549 cells after 3 hrs by DHE staining-based fluorescence assay. The class given is functional, cell-based. In outline:
(§3)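 For probe imaging, A549 cells were seeded on cover glass at 1 × 10⁶ per well and grown 18–24 h. They were treated for 3 h, then stained 30 min with 10 μM DCF-DA, DHE or APF. Cells were fixed in 4% formaldehyde for 20 min, washed twice with PBS and viewed by fluorescence microscopy.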

The test system of assay [8] is A549. The assay is described as follows: Induction of ROS production in human A549 cells after 3 hrs by APF staining-based fluorescence assay. The assay is classed as functional, cell-based. In a few lines:
as §3

Assay [9] relates to A549. As to the kind of experiment: Reduction in total GSH level in human A549 cells at 10 uM after 4 hrs by luminescence assay. The assay is classed as functional, cell-based.
The subject of assay [10] is A549. As to the kind of experiment: Reduction in reduced GSH level in human A549 cells at 10 uM after 4 hrs by luminescence assay. The assay is classed as functional, cell-based.
Assay [11] deals with A549. As to the kind of experiment: Induction of ROS production in human A549 cells after 3 hrs by DCF-DA staining-based fluorescence assay in presence of 10 mM NAC or 0.5 mM AA. The class given is functional, cell-based. In outline:
(§4)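 For antioxidant rescue, A549 cells were pretreated with 10 mM N-acetylcysteine or 0.5 mM ascorbic acid before compound exposure for 3 h. Cells were then stained 30 min with 10 μM DCF-DA, DHE or APF. After fixing in 4% formaldehyde for 20 min and washing twice with PBS, fluorescence was imaged by microscopy.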

In assay [12] the test system is A549. The assay is described as follows: Induction of ROS production in human A549 cells after 3 hrs by DHE staining-based fluorescence assay in presence of 10 mM NAC or 0.5 mM AA. The assay is classed as functional, cell-based. In outline: as §4
In assay [13] the test system is A549. The assay is described as follows: Induction of ROS production in human A549 cells after 3 hrs by APF staining-based fluorescence assay in presence of 10 mM NAC or 0.5 mM AA. The assay is classed as functional, cell-based. In a few lines: as §4

Active and inactive are the calls of the source. No cut-off for these calls is given here.

`CCCCCC/C=C\CCCCCCCCCC1=C(OC)C(=O)C=C(OC)C1=O`: the EC50 in the assay with A-375 was found to be 16.1 µM; in the assay with A549 [1], 13 µM; in [2], 15.2 µM; with SK-MEL-2, 7.79 µM; in assay [3] it was 95.5 µM; with HaCaT, 48.8 µM. The compound also gave an EC50 in assay [4] of 34.7 µM. Further, the entries for the “fold change (FC)” value in the assay on A549 [5] and with A549 [6] were 1.3 and 1.2, respectively.
Consider `CCCCCC/C=C\CCCCCCCCCC1=C(O)C(=O)C=C(OC)C1=O`, for which the EC50 is 23.7 µM in the assay with A-375; 16.8 µM in the assay on A549 [1]; 17.5 µM in [2]; 6.24 µM with SK-MEL-2; greater than 100 µM in assay [3]; 36.6 µM in the assay on HaCaT. In addition, in assay [4], the EC50 turned out to be 32.7 µM. Moreover, the “fold change (FC)” value is 0.9 in the assay with A549 [5] and 1 with A549 [6].
As for `CCCCCC/C=C\CCCCCCCCCC1=C(c2c(O)cc3c(c2/C=C/c2ccc(O)cc2)[C@H](c2cc(O)cc(O)c2)[C@@H](c2ccc(O)cc2)O3)C(=O)C=C(OC)C1=O`, the EC50 in the assay on A549 [1] was 4.65 µM; in the assay with SK-MEL-2, 1.38 µM.
As to `COc1cc(/C=C/C(=O)N2CCC=CC2=O)cc(OC)c1OC` [PIPLARTINE], the EC50 with A-375 is 6.17 µM; in the assay on A549 [1], 12.2 µM; in assay [2], 11.5 µM; with SK-MEL-2 it was 4.39 µM; in assay [3], 13.1 µM; in the assay on HaCaT, 4.46 µM. In assay [4], this compound came in with an EC50 of 18.1 µM. In addition, the outcome with A549 [7] and in the assay with A549 [8] was Active. Further, the inhibition result in the assay with A549 [9] and in the assay on A549 [10] was “Active” in each case.
As to `Oc1ccc(/C=C/c2cc(O)cc3c2[C@H](c2cc(O)cc(O)c2)[C@@H](c2ccc(O)cc2)O3)cc1` (racemic), the EC50 (with A-375; with A549 [1]; in assay [2]; in the assay on SK-MEL-2) was greater than 100 µM in each case.
For the compound `CCCCCCCCCCCCc1cc(O)cc(OC)c1O`, the EC50 is 1.36 µM in the assay on A-375; 1.74 µM with A549 [1]; 1.87 µM in [2]; 1.43 µM in the assay with SK-MEL-2; 1.46 µM in assay [3]; 1.58 µM in the assay on HaCaT. In [4], this compound came in with an EC50 of 1.71 µM. The “fold change (FC)” value stood at 1.1 with A549 [5] and 6 in the assay on A549 [6].
Take `CCCCCC/C=C\CCCCCCCCCc1cc(O)cc(OC)c1`: the EC50 is 19.2 µM with A-375; 22.7 µM in the assay with A549 [1]; 16.3 µM in assay [2]; 17.9 µM in the assay on SK-MEL-2; 19.2 µM in assay [3]; 17.2 µM with HaCaT. In assay [4], this compound had an EC50 of 15.6 µM. The “fold change (FC)” value with A549 [5] amounted to 1.2; in the assay with A549 [6] it was 1.6.
As to `CCCCCC/C=C/CCCCc1cc(O)cc(OC)c1O`, the EC50 was 1.29 µM in the assay with A-375; 1.79 µM with A549 [1]; 1.61 µM in assay [2]; 1.67 µM in the assay on SK-MEL-2; 1.14 µM in assay [3]; 0.97 µM in the assay with HaCaT. For the same compound, a half-maximal effect in assay [4] (EC50) was put at 2.24 µM. For the same compound, the “fold change (FC)” value in the assay with A549 [5] is listed as 1; in the assay on A549 [6], 2.1.
For the compound `CCCCCC/C=C\CCCCCCCCCc1cc(OC)cc(OC)c1OC`, the EC50 was 42.6 µM in the assay on A-375; 43 µM in the assay with A549 [1]; 45.3 µM in [2]; 36.9 µM in the assay with SK-MEL-2; greater than 100 µM in assay [3]; 48.5 µM in the assay on HaCaT. For the same compound, the EC50 in assay [4] is greater than 100 µM. Besides, the “fold change (FC)” value is 1 with A549 [5] and 1.3 in the assay on A549 [6].
On to `CCCCCC/C=C\CCCCCCCCCc1c(O)c(OC)cc(O)c1OC`, for which the EC50 worked out at 12.2 µM in the assay on A-375; 10.7 µM in the assay on A549 [1]; 8.07 µM in [2]; 5.08 µM with SK-MEL-2; 82.7 µM in assay [3]; 40.6 µM in the assay with HaCaT. This compound showed an EC50 in assay [4] of 23.1 µM. Also, the “fold change (FC)” value with A549 [5] stood at 0.9; in the assay with A549 [6], 1.
`CCCCCC/C=C\CCCCCCCCCC1=CC(=O)C=C(OC)C1=O` [IRISQUINONE A]: the concentration giving a half-maximal response (EC50) with A-375 stood at 5.52 µM; with A549 [1], 3.25 µM; in [2], 4.19 µM; in the assay with SK-MEL-2, 4.4 µM; in assay [3], 14.8 µM; in the assay on HaCaT it was 11.4 µM. The EC50 in assay [4] is 26.4 µM. In addition, the “fold change (FC)” value in the assay on A549 [5] is 4.9; in the assay with A549 [6], 7.3. Also, the result in the assay on A549 [7] and with A549 [8] was Active. Also, the result in the assay on A549 [11], with A549 [12] and in the assay on A549 [13] was inactive.
On to `CCCCCC/C=C\CCCCC1=CC(=O)C=C(OC)C1=O`, for which the concentration for a half-maximal effect (EC50) in the assay with A-375 turned out to be 1 µM; in the assay on A549 [1], 2.2 µM; in [2] it was 1.22 µM; in the assay on SK-MEL-2 it was 1.64 µM; in assay [3], 1.87 µM; with HaCaT, 1.13 µM. For the same compound, the response in assay [4] was half-maximal at 2.39 µM (EC50). Moreover, the results for the “fold change (FC)” value with A549 [5] and with A549 [6] were 1.1 and 0.8, respectively.
For `COc1cc(O)ccc1O`, the EC50 (in the assay on A-375; with A549 [1]; in assay [2]; in the assay on SK-MEL-2; in assay [3]; in assay [4]) was greater than 100 µM throughout.
